How the values were obtained:
Single ascending dose = format: in vivo, human; conditions: for Tmax / AUC(0-inf) / AUC(0-t) / Cmax: both, human, plasma, po
In short: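 Healthy subjects received one oral immediate-release capsule dose of test compound (30–200 µg) or placebo, with food withheld 1 h after dosing. K₂EDTA blood was drawn pre-dose, at 0.25–120 h, then every 24 h through Day 14. Samples were chilled, centrifuged and frozen at –20 ℃. Plasma was assayed by LC-MS/MS (0.03–15.0 ng/mL). Noncompartmental, linear-trapezoidal parameters are reported as mean (SD), with Tmax as median (min–max).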

healthy subjects = experiment: Multiple ascending dose; format: in vivo, human; conditions: for Abdominal distention, subjects (%) / Abdominal pain, subjects (%) / Acne, subjects (%) / Application site dermatitis, subjects (%) / Arthralgia, subjects (%) / Asthenia, subjects (%) / Back pain, subjects (%) / Chapped lips, subjects (%) / Chest pain, subjects (%) / Chromaturia, subjects (%) / Constipation, subjects (%) / Decreased appetite, subjects (%) / Dermatitis contact, subjects (%) / Diarrhea, subjects (%) / Dizziness, subjects (%) / Dry mouth, subjects (%) / Eructation, subjects (%) / Fatigue, subjects (%) / Feeling hot, subjects (%) / Flatulence, subjects (%) / Flushing, subjects (%) / Headache, subjects (%) / Hordeolum, subjects (%) / Muscle tightness, subjects (%) / Muscular weakness, subjects (%) / Myalgia, subjects (%) / Nausea, subjects (%) / Non-cardiac chest pain, subjects (%) / Number of AEs reported / Ocular hyperemia, subjects (%) / Oropharyngeal pain, subjects (%) / Pain in extremity, subjects (%) / Pain in jaw, subjects (%) / Palpitations, subjects (%) / Paraesthesia, subjects (%) / Pruritus, subjects (%) / Restless leg syndrome, subjects (%) / Somnolence, subjects (%) / Total (%) subjects with at least one AE / Total (%) subjects with at least one SAE / Tremor, subjects (%) / Vomiting, subjects (%): all dose levels, n = 20
In short: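 Subjects on test compound or placebo were domiciled up to 31 days (QD Cohorts 1–2) or 34 days (BID Cohort 3), with a 48-h drug-free follow-up. Monitoring at multiple time points covered adverse events, vital signs, 12-lead ECG with intensive ECG monitoring in all cohorts, and safety labs (serum chemistry, hematology, urinalysis). Data were summarized descriptively by treatment group.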

[1] = tested on: prostacyclin (IP) receptor; conditions: cited from earlier work
plasma protein = conditions: animals and humans; cited from earlier work
[2] = cited from earlier work
[3] = tested on: rat monocrotaline model of PAH; conditions: oral; cited from earlier work

SMILES: O=C(O)COC[C@H]1CC[C@H](COC(=O)N(c2ccccc2)c2ccc(Cl)cc2)CC1 [ralinepag]
- Tmax (Single ascending dose): 1 to 1.5 h
- AUC(0-inf) (Single ascending dose; 30 ug): 17.3 ng·h/mL
- AUC(0-t) (Single ascending dose; 30 ug): 15.9 ng·h/mL
- Cmax (Single ascending dose; 30 ug): 0.949 ng/mL
- Tmax (Single ascending dose; 30 ug): 1 h
- AUC(0-inf) (Single ascending dose; 50 ug): 22.8 ng·h/mL
- AUC(0-t) (Single ascending dose; 50 ug): 21.5 ng·h/mL
- Cmax (Single ascending dose; 50 ug): 1.49 ng/mL
- Tmax (Single ascending dose; 50 ug): 1.25 h
- AUC(0-inf) (Single ascending dose; 100 ug): 42.6 ng·h/mL
- AUC(0-t) (Single ascending dose; 100 ug): 41.2 ng·h/mL
- Cmax (Single ascending dose; 100 ug): 2.65 ng/mL
- Tmax (Single ascending dose; 100 ug): 1.5 h
- AUC(0-inf) (Single ascending dose; 200 ug): 103 ng·h/mL
- AUC(0-t) (Single ascending dose; 200 ug): 101 ng·h/mL
- Cmax (Single ascending dose; 200 ug): 6.17 ng/mL
- Tmax (Single ascending dose; 200 ug): 1.25 h
- Dose proportionality of Cmax and AUC (Single ascending dose; single doses from 30 to 200 µg): approximately dose proportional
- Abdominal distention, subjects (%) (healthy subjects; Cohort 3, BID): 0
- Abdominal pain, subjects (%) (healthy subjects; Cohort 3, BID): 4 (20%)
- Acne, subjects (%) (healthy subjects; Cohort 3, BID): 2 (10%)
- Application site dermatitis, subjects (%) (healthy subjects; Cohort 3, BID): 0
- Arthralgia, subjects (%) (healthy subjects; Cohort 3, BID): 9 (45%)
- Asthenia, subjects (%) (healthy subjects; Cohort 3, BID): 0
- Back pain, subjects (%) (healthy subjects; Cohort 3, BID): 2 (10%)
- Chapped lips, subjects (%) (healthy subjects; Cohort 3, BID): 2 (10%)
- Chest pain, subjects (%) (healthy subjects; Cohort 3, BID): 1 (5%)
- Chromaturia, subjects (%) (healthy subjects; Cohort 3, BID): 2 (10%)
- Constipation, subjects (%) (healthy subjects; Cohort 3, BID): 1 (5%)
- Decreased appetite, subjects (%) (healthy subjects; Cohort 3, BID): 1 (5.0%)
- Dermatitis contact, subjects (%) (healthy subjects; Cohort 3, BID): 2 (10%)
- Diarrhea, subjects (%) (healthy subjects; Cohort 3, BID): 7 (35%)
- Dizziness, subjects (%) (healthy subjects; Cohort 3, BID): 9 (45%)
- Dry mouth, subjects (%) (healthy subjects; Cohort 3, BID): 2 (10%)
- Eructation, subjects (%) (healthy subjects; Cohort 3, BID): 0
- Fatigue, subjects (%) (healthy subjects; Cohort 3, BID): 3 (15%)
- Feeling hot, subjects (%) (healthy subjects; Cohort 3, BID): 2 (10%)
- Flatulence, subjects (%) (healthy subjects; Cohort 3, BID): 0
- Flushing, subjects (%) (healthy subjects; Cohort 3, BID): 3 (15%)
- Headache, subjects (%) (healthy subjects; Cohort 3, BID): 17 (85%)
- Hordeolum, subjects (%) (healthy subjects; Cohort 3, BID): 0
- Muscle tightness, subjects (%) (healthy subjects; Cohort 3, BID): 2 (10%)
- Muscular weakness, subjects (%) (healthy subjects; Cohort 3, BID): 2 (10%)
- Myalgia, subjects (%) (healthy subjects; Cohort 3, BID): 9 (45%)
- Nausea, subjects (%) (healthy subjects; Cohort 3, BID): 9 (45%)
- Non-cardiac chest pain, subjects (%) (healthy subjects; Cohort 3, BID): 0
- Number of AEs reported (healthy subjects; Cohort 3, BID): 196
- Ocular hyperemia, subjects (%) (healthy subjects; Cohort 3, BID): 3 (15%)
- Oropharyngeal pain, subjects (%) (healthy subjects; Cohort 3, BID): 1 (5%)
- Pain in extremity, subjects (%) (healthy subjects; Cohort 3, BID): 0
- Pain in jaw, subjects (%) (healthy subjects; Cohort 3, BID): 13 (65%)
- Palpitations, subjects (%) (healthy subjects; Cohort 3, BID): 5 (25%)
- Paraesthesia, subjects (%) (healthy subjects; Cohort 3, BID): 4 (20%)
- Pruritus, subjects (%) (healthy subjects; Cohort 3, BID): 2 (10%)
- Restless leg syndrome, subjects (%) (healthy subjects; Cohort 3, BID): 2 (10%)
- Somnolence, subjects (%) (healthy subjects; Cohort 3, BID): 2 (10%)
- Total (%) subjects with at least one AE (healthy subjects; Cohort 3, BID): 19 (95.0%)
- Total (%) subjects with at least one SAE (healthy subjects; Cohort 3, BID): 0 (0%)
- Tremor, subjects (%) (healthy subjects; Cohort 3, BID): 1 (5.0%)
- Vomiting, subjects (%) (healthy subjects; Cohort 3, BID): 3 (15%)
- Abdominal distention, subjects (%) (healthy subjects; Cohorts 1 and 2, QD): 2 (10%)
- Abdominal pain, subjects (%) (healthy subjects; Cohorts 1 and 2, QD): 6 (30%)
- Acne, subjects (%) (healthy subjects; Cohorts 1 and 2, QD): 0
- Application site dermatitis, subjects (%) (healthy subjects; Cohorts 1 and 2, QD): 6 (30%)
- Arthralgia, subjects (%) (healthy subjects; Cohorts 1 and 2, QD): 0
- Asthenia, subjects (%) (healthy subjects; Cohorts 1 and 2, QD): 2 (10%)
- Back pain, subjects (%) (healthy subjects; Cohorts 1 and 2, QD): 1 (5%)
- Chapped lips, subjects (%) (healthy subjects; Cohorts 1 and 2, QD): 0
- Chest pain, subjects (%) (healthy subjects; Cohorts 1 and 2, QD): 1 (5%)
- Chromaturia, subjects (%) (healthy subjects; Cohorts 1 and 2, QD): 0
- Constipation, subjects (%) (healthy subjects; Cohorts 1 and 2, QD): 6 (30%)
- Decreased appetite, subjects (%) (healthy subjects; Cohorts 1 and 2, QD): 4 (20%)
- Dermatitis contact, subjects (%) (healthy subjects; Cohorts 1 and 2, QD): 0
- Diarrhea, subjects (%) (healthy subjects; Cohorts 1 and 2, QD): 5 (25%)
- Dizziness, subjects (%) (healthy subjects; Cohorts 1 and 2, QD): 5 (25%)
- Dry mouth, subjects (%) (healthy subjects; Cohorts 1 and 2, QD): 0
- Eructation, subjects (%) (healthy subjects; Cohorts 1 and 2, QD): 3 (15%)
- Fatigue, subjects (%) (healthy subjects; Cohorts 1 and 2, QD): 2 (10%)
- Feeling hot, subjects (%) (healthy subjects; Cohorts 1 and 2, QD): 2 (10%)
- Flatulence, subjects (%) (healthy subjects; Cohorts 1 and 2, QD): 2 (10%)
- Flushing, subjects (%) (healthy subjects; Cohorts 1 and 2, QD): 7(35%)
- Headache, subjects (%) (healthy subjects; Cohorts 1 and 2, QD): 19 (95%)
- Hordeolum, subjects (%) (healthy subjects; Cohorts 1 and 2, QD): 3 (15%)
- Muscle tightness, subjects (%) (healthy subjects; Cohorts 1 and 2, QD): 0
- Muscular weakness, subjects (%) (healthy subjects; Cohorts 1 and 2, QD): 1 (5%)
- Myalgia, subjects (%) (healthy subjects; Cohorts 1 and 2, QD): 6 (30%)
- Nausea, subjects (%) (healthy subjects; Cohorts 1 and 2, QD): 17 (85%)
- Non-cardiac chest pain, subjects (%) (healthy subjects; Cohorts 1 and 2, QD): 2 (10%)
- Number of AEs reported (healthy subjects; Cohorts 1 and 2, QD): 230
- Ocular hyperemia, subjects (%) (healthy subjects; Cohorts 1 and 2, QD): 0
- Oropharyngeal pain, subjects (%) (healthy subjects; Cohorts 1 and 2, QD): 2(10%)
- Pain in extremity, subjects (%) (healthy subjects; Cohorts 1 and 2, QD): 3 (15%)
- Pain in jaw, subjects (%) (healthy subjects; Cohorts 1 and 2, QD): 13 (65%)
- Palpitations, subjects (%) (healthy subjects; Cohorts 1 and 2, QD): 4 (20%)
- Paraesthesia, subjects (%) (healthy subjects; Cohorts 1 and 2, QD): 1 (5%)
- Pruritus, subjects (%) (healthy subjects; Cohorts 1 and 2, QD): 1 (5.0%)
- Restless leg syndrome, subjects (%) (healthy subjects; Cohorts 1 and 2, QD): 1 (5%)
- Somnolence, subjects (%) (healthy subjects; Cohorts 1 and 2, QD): 3 (15%)
- Total (%) subjects with at least one AE (healthy subjects; Cohorts 1 and 2, QD): 20 (100%)
- Total (%) subjects with at least one SAE (healthy subjects; Cohorts 1 and 2, QD): 1 (5.0%)
- Tremor, subjects (%) (healthy subjects; Cohorts 1 and 2, QD): 2 (10%)
- Vomiting, subjects (%) (healthy subjects; Cohorts 1 and 2, QD): 12 (60%)
- Subjects withdrawn from the study due to AEs (healthy subjects; Cohorts 1 and 2, receiving ralinepag): three
- Tolerability versus dose (healthy subjects; QD (up to 400 µg) or BID (up to 70 µg) dosing): tolerability decreasing with increasing dose
- QT prolongation (12-lead Holter ECG, high-precision QT analysis) (healthy subjects; QD and BID dose ranges evaluated): not likely to be associated with QT prolongation
- Serious adverse event (healthy subjects; one subject, 50 µg QD, Cohort 2, possibly related to study medication): SAE of atrial fibrillation considered moderate in intensity
- Maximal cAMP stimulation (efficacy percentage relative to iloprost) [1]: 67%
- Type of IP receptor agonism [1]: strong partial agonist
- Functional potency relative to ACT-333679 ([1]; greater potency than selexipag active metabolite): 6–8 fold
- Plasma protein binding (plasma protein): ~99%
- Enterohepatic recirculation ([2]; animals): observed
- Oral bioavailability ([2]; mouse, rat, dog, and monkey): moderate to high
- Efficacy in rat monocrotaline model of PAH [3]: dose-dependent oral efficacy

Source: PMC7238799 (Pulmonary Circulation, 2020)
